# Laboratory results as given in ChEMBL document CHEMBL1165943, “Design and synthesis of new anticancer pyrimidines with multiple-kinase inhibitory effect” (Bioorg Med Chem, 2010).
# Tests used:
# Assay type in all cases: functional
# HL-60(TB) = assay: Cytotoxicity against human HL-60(TB) cells assessed as cell growth at 10 uM; settings: for growth at 10 µM: Homo sapiens, HL-60, read-out: Activity
# In short: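 Single-concentration 10 µM screen of HL-60(TB) within the 60-line panel, grown in RPMI 1640 with 5% FBS. The drug from DMSO stock is incubated 48 h at 37 °C, settled cells are TCA-fixed and SRB-stained, and absorbance is read at 515 nm. Percent growth is reported, and inhibition % is taken as 100 minus growth %.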
# K562 = assay: Cytotoxicity against human K562 cells assessed as cell growth at 10 uM; settings: for growth at 10 µM: Homo sapiens, K562, read-out: Activity
# In short: (§1)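 Single-dose screen at 10 μM across the 60-cell-line panel. Cells grown in RPMI 1640 with 5% FBS and 2 mM L-glutamine, seeded at 5,000–40,000 cells/well according to doubling time, and treated 24 h later. Exposure lasted 48 h at 37 °C, 5% CO₂. Adherent cells were fixed with cold TCA, suspension cells were fixed settled, and both were stained with SRB and read at 515 nm. Growth % was recorded, with inhibition % = 100 − growth %.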
# MOLT-4 = assay: Cytotoxicity against human MOLT4 cells assessed as cell growth at 10 uM; settings: for growth at 10 µM: Homo sapiens, MOLT-4, read-out: Activity; in short: as §1
# SR = assay: Cytotoxicity against human SR cells assessed as cell growth at 10 uM; in short: as §1
# HOP-62 = assay: Cytotoxicity against human HOP62 cells assessed as cell growth at 10 uM; settings: for growth at 10 µM: Homo sapiens, HOP-62, read-out: Activity
# In short: (§2)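 Single-concentration screen at 10 μM across the 60-cell-line panel (nine tissue types); growth percentage recorded per cell line, with inhibition taken as 100 minus growth percentage.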
# NCI-H226 = assay: Cytotoxicity against human NCI-H226 cells assessed as cell growth at 10 uM; settings: for growth at 10 µM: Homo sapiens, NCI-H226, read-out: Activity; in short: as §1
# NCI-H23 = assay: Cytotoxicity against human NCI-H23 cells assessed as cell growth at 10 uM; settings: for growth at 10 µM: Homo sapiens, NCI-H23, read-out: Activity; in short: as §1
# NCI-H522 = assay: Cytotoxicity against human NCI-H522 cells assessed as cell growth at 10 uM; settings: for growth at 10 µM: Homo sapiens, NCI-H522, read-out: Activity; in short: as §1
# HCC 2998 = assay: Cytotoxicity against human HCC2998 cells assessed as cell growth at 10 uM; settings: for growth at 10 µM: Homo sapiens, HCC 2998, read-out: Activity; in short: as §2
# HCT-116 = assay: Cytotoxicity against human HCT116 cells assessed as cell growth at 10 uM; settings: for growth at 10 µM: Homo sapiens, HCT-116, read-out: Activity; in short: as §2
# HCT-15 = assay: Cytotoxicity against human HCT15 cells assessed as cell growth at 10 uM; settings: for growth at 10 µM: Homo sapiens, HCT-15, read-out: Activity; in short: as §2
# HT-29 = assay: Cytotoxicity against human HT-29 cells assessed as cell growth at 10 uM; settings: for growth at 10 µM: Homo sapiens, HT-29, read-out: Activity; in short: as §2
# KM12 = assay: Cytotoxicity against human KM12 cells assessed as cell growth at 10 uM; settings: for growth at 10 µM: Homo sapiens, KM12, read-out: Activity; in short: as §1
# SF-268 = assay: Cytotoxicity against human SF268 cells assessed as cell growth at 10 uM; settings: for growth at 10 µM: Homo sapiens, SF-268, read-out: Activity; in short: as §1
# SF-539 = assay: Cytotoxicity against human SF539 cells assessed as cell growth at 10 uM; settings: for growth at 10 µM: Homo sapiens, SF-539, read-out: Activity; in short: as §1
# SNB-75 = assay: Cytotoxicity against human SNB75 cells assessed as cell growth at 10 uM; settings: for growth at 10 µM: Homo sapiens, SNB-75, read-out: Activity; in short: as §1
# U-251 = assay: Cytotoxicity against human U251 cells assessed as cell growth at 10 uM; settings: for growth at 10 µM: Homo sapiens, U-251, read-out: Activity; in short: as §1
# LOX IMVI = assay: Cytotoxicity against human LOXIMVI cells assessed as cell growth at 10 uM; in short: as §1
# SK-MEL-2 = assay: Cytotoxicity against human SK-MEL-2 cells assessed as cell growth at 10 uM; settings: for growth at 10 µM: Homo sapiens, SK-MEL-2, read-out: Activity; in short: as §1
# UACC-62 = assay: Cytotoxicity against human UACC62 cells assessed as cell growth at 10 uM; settings: for growth at 10 µM: Homo sapiens, UACC-62, read-out: Activity; in short: as §1
# IGROV-1 = assay: Cytotoxicity against human IGROV1 cells assessed as cell growth at 10 uM; settings: for growth at 10 µM: Homo sapiens, IGROV-1, read-out: Activity; in short: as §1
# OVCAR-3 = assay: Cytotoxicity against human OVCAR-3 cells assessed as cell growth at 10 uM; settings: for growth at 10 µM: Homo sapiens, OVCAR-3, read-out: Activity; in short: as §1
# OVCAR-4 = assay: Cytotoxicity against human OVCAR4 cells assessed as cell growth at 10 uM; in short: as §1
# OVCAR-8 = assay: Cytotoxicity against human OVCAR8 cells assessed as cell growth at 10 uM; settings: for growth at 10 µM: Homo sapiens, OVCAR-8, read-out: Activity; in short: as §1
# NCI/ADR-RES = assay: Cytotoxicity against human NCI/ADR-RES cells assessed as cell growth at 10 uM; settings: for growth at 10 µM: Homo sapiens, NCI/ADR-RES, read-out: Activity; in short: as §1
# 786-0 = assay: Cytotoxicity against human 786-0 cells assessed as cell growth at 10 uM; settings: for growth at 10 µM: Homo sapiens, 786-0, read-out: Activity; in short: as §2
# A498 = assay: Cytotoxicity against human A498 cells assessed as cell growth at 10 uM; settings: for growth at 10 µM: Homo sapiens, A498, read-out: Activity; in short: as §2
# ACHN = assay: Cytotoxicity against human ACHN cells assessed as cell growth at 10 uM; settings: for growth at 10 µM: Homo sapiens, ACHN, read-out: Activity; in short: as §2
# CAKI-1 = assay: Cytotoxicity against human Caki1 cells assessed as cell growth at 10 uM; settings: for growth at 10 µM: Homo sapiens, CAKI-1, read-out: Activity; in short: as §2
# UO-31 = assay: Cytotoxicity against human UO31 cells assessed as cell growth at 10 uM; settings: for growth at 10 µM: Homo sapiens, UO-31, read-out: Activity; in short: as §1
# DU-145 = assay: Cytotoxicity against human DU145 cells assessed as cell growth at 10 uM; settings: for growth at 10 µM: Homo sapiens, DU-145, read-out: Activity; in short: as §2
# MCF7 = assay: Cytotoxicity against human MCF7 cells assessed as cell growth at 10 uM; settings: for growth at 10 µM: Homo sapiens, MCF7, read-out: Activity; in short: as §1
# MDA-MB-231 = assay: Cytotoxicity against human MDA-MB-231 cells assessed as cell growth at 10 uM; settings: for growth at 10 µM: Homo sapiens, MDA-MB-231, read-out: Activity; in short: as §1
# BT-549 = assay: Cytotoxicity against human BT549 cells assessed as cell growth at 10 uM; in short: as §2
# T47D = assay: Cytotoxicity against human T47D cells assessed as cell growth at 10 uM; settings: for growth at 10 µM: Homo sapiens, T47D, read-out: Activity; in short: as §1
# MDA-MB-468 = assay: Cytotoxicity against human MDA-MB-468 cells assessed as cell growth at 10 uM; settings: for growth at 10 µM: Homo sapiens, MDA-MB-468, read-out: Activity; in short: as §1
# [1] = Growth inhibition of human NCI60 cells at 10 uM after 48 hrs by sulforhodamine B assay relative to control; settings: for inhibition of growth at 10 µM: Homo sapiens, NCI60, 48 h, read-out: GI
# In short: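 Single 10 µM dose across the 60-line panel for 48 h, with the same culture, TCA fixation and SRB 515 nm read-out. Inhibition % = 100 − growth %, given as the mean over the 60 cell lines.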
structure (smiles),measurement,setting,value
CC(=O)c1ccccc1-c1ccc(-c2ccnc(NC(=O)Nc3cc(C(F)(F)F)cc(C(F)(F)F)c3)n2)cn1,growth at 10 µM,HL-60(TB),101%
same,growth at 10 µM,K562,90.8%
same,growth at 10 µM,MOLT-4,88.3%
same,Activity,SR,19.97%
same,growth at 10 µM,HOP-62,95.6%
same,growth at 10 µM,NCI-H226,98.6%
same,growth at 10 µM,NCI-H23,99.8%
same,growth at 10 µM,NCI-H522,90.1%
same,growth at 10 µM,HCC 2998,105%
same,growth at 10 µM,HCT-116,69.9%
same,growth at 10 µM,HCT-15,93.2%
same,growth at 10 µM,HT-29,96.3%
same,growth at 10 µM,KM12,93.8%
same,growth at 10 µM,SF-268,94.4%
same,growth at 10 µM,SF-539,87%
same,growth at 10 µM,SNB-75,72%
same,growth at 10 µM,U-251,85.1%
same,Activity,LOX IMVI,65.57%
same,Activity,SK-MEL-2,95.01%
same,Activity,UACC-62,92.88%
same,Activity,IGROV-1,78.4%
same,Activity,OVCAR-3,126.52%
same,Activity,OVCAR-4,-18.53%
same,Activity,OVCAR-8,83.37%
same,Activity,NCI/ADR-RES,87.74%
same,Activity,786-0,93.55%
same,Activity,A498,106.93%
same,Activity,ACHN,88.77%
same,Activity,CAKI-1,81.28%
same,Activity,UO-31,76.28%
same,Activity,DU-145,91.19%
same,Activity,MCF7,75.33%
same,Activity,MDA-MB-231,83.21%
same,Activity,BT-549,90.06%
same,Activity,T47D,82.59%
same,Activity,MDA-MB-468,81.95%
same,inhibition of growth at 10 µM,[1],11.3%
CC(=O)c1ccccc1-c1ccc(-c2ccnc(NC(=O)Nc3cc(C(F)(F)F)cc(C(F)(F)F)c3)n2)cn1.Cl,Activity,HL-60(TB),98.79%
same,Activity,K562,80.11%
same,Activity,MOLT-4,93.09%
same,Activity,SR,97.1%
same,Activity,HOP-62,90.22%
same,Activity,NCI-H226,103.94%
same,Activity,NCI-H23,84.35%
same,Activity,NCI-H522,77.27%
same,Activity,HCC 2998,88.79%
same,Activity,HCT-116,81.77%
same,Activity,HCT-15,95.89%
same,Activity,HT-29,95.08%
same,Activity,KM12,92.08%
same,Activity,SF-268,83.42%
same,Activity,SF-539,91.97%
same,Activity,SNB-75,77.47%
same,Activity,U-251,86.33%
same,Activity,LOX IMVI,94.42%
same,growth at 10 µM,SK-MEL-2,78.8%
same,growth at 10 µM,UACC-62,94.3%
same,growth at 10 µM,IGROV-1,91%
same,growth at 10 µM,OVCAR-3,108%
same,Activity,OVCAR-4,98.42%
same,growth at 10 µM,OVCAR-8,90.8%
same,growth at 10 µM,NCI/ADR-RES,80.9%
same,growth at 10 µM,786-0,79.5%
same,growth at 10 µM,A498,113%
same,growth at 10 µM,ACHN,91%
same,growth at 10 µM,CAKI-1,78.4%
same,growth at 10 µM,UO-31,75%
same,growth at 10 µM,DU-145,109%
same,growth at 10 µM,MCF7,89.8%
same,growth at 10 µM,MDA-MB-231,83.7%
same,Activity,BT-549,63.01%
same,growth at 10 µM,T47D,85.4%
same,growth at 10 µM,MDA-MB-468,74.7%
same,growth inhibition (GI),[1],9.74%
O=C(Nc1cc(C(F)(F)F)cc(C(F)(F)F)c1)Nc1nccc(-c2ccc(Nc3ccccc3)nc2)n1,growth at 10 µM,HL-60(TB),99.7%
same,growth at 10 µM,K562,93.6%
same,growth at 10 µM,MOLT-4,96.6%
same,growth at 10 µM,"SR; Homo sapiens, SR, read-out: Activity",84.6%
same,growth at 10 µM,HOP-62,103%
same,growth at 10 µM,NCI-H226,104%
same,growth at 10 µM,NCI-H23,108%
same,growth at 10 µM,NCI-H522,94.3%
same,growth at 10 µM,HCC 2998,109%
same,growth at 10 µM,HCT-116,93.2%
same,growth at 10 µM,HCT-15,108%
same,growth at 10 µM,HT-29,94.4%
same,growth at 10 µM,KM12,117%
same,growth at 10 µM,SF-268,117%
same,growth at 10 µM,SF-539,96.4%
same,growth at 10 µM,SNB-75,90.1%
same,growth at 10 µM,U-251,113%
same,growth at 10 µM,"LOX IMVI; Homo sapiens, LOX IMVI, read-out: Activity",112%
same,growth at 10 µM,SK-MEL-2,101%
same,growth at 10 µM,UACC-62,101%
same,growth at 10 µM,IGROV-1,105%
same,growth at 10 µM,OVCAR-3,124%
same,growth at 10 µM,"OVCAR-4; Homo sapiens, OVCAR-4, read-out: Activity",114%
same,growth at 10 µM,OVCAR-8,103%
same,growth at 10 µM,NCI/ADR-RES,108%
same,growth at 10 µM,786-0,112%
same,growth at 10 µM,A498,107%
same,growth at 10 µM,ACHN,93%
same,growth at 10 µM,CAKI-1,102%
same,growth at 10 µM,UO-31,91.6%
same,growth at 10 µM,DU-145,126%
same,growth at 10 µM,MCF7,99.6%
same,growth at 10 µM,MDA-MB-231,93.4%
same,growth at 10 µM,"BT-549; Homo sapiens, BT-549, read-out: Activity",111%
same,growth at 10 µM,T47D,110%
same,growth at 10 µM,MDA-MB-468,108%
same,inhibition of growth at 10 µM,[1],-6.98%
